HePTP inhibitor: human HePTP phosphatase inhibition | inhibition, % at 20 µM | recombinant HePTP phosphatase activity, OD absorbance | 110,000 tested, 0.64% active | P35236; in the data active = inhibition above about 50%;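 also: plate controls were vehicle for no effect and reference inhibitor for full effect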
E coli WT exp: blocks growth of wild type E. coli BW25113 | growth inhibition, % at 100 µM | 98,000 tested, 0.15% active | OD600 absorbance;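 active = growth inhibition above about 50% at one test dose, limit read from the data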;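 also: growth measured after 20 h incubation at 37 °C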
PLAP activator: activates human placental alkaline phosphatase; purified PLAP enzyme, luminescent substrate read-out; stronger effect = higher value; activation fold at 20 µM; 96,000 tested, 1.2% active; AID 696; P05187; in the data active = activation fold above about 2
Target sequence (P05187 whole entry, looked up): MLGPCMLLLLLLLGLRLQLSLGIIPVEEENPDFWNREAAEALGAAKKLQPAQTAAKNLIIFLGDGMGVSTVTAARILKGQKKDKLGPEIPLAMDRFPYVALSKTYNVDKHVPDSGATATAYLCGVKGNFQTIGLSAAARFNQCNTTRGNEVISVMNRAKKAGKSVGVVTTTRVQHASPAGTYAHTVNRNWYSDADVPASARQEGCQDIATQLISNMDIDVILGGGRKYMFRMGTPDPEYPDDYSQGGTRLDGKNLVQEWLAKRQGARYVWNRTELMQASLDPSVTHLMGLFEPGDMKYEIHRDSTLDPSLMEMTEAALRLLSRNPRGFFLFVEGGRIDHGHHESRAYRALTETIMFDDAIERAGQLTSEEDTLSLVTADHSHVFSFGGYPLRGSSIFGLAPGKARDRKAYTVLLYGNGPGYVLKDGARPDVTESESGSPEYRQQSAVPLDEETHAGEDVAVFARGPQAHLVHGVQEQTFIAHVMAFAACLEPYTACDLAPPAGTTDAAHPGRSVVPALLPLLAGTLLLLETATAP
PostGolgi ctrl: yeast control strain growth, post-Golgi counter-screen; efflux-deficient yeast background strain, growth absorbance A615, 16 h; inhibition, % at 10 µM; 98,000 tested, 5% active
tolC growth inh: E. coli tolC mutant growth inhibition; E. coli BW25113 tolC mutant growth, OD615; growth inhibition, % at 10 µM (by protocol); 65,000 tested, 2.2% active; AID 573;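 active = growth inhibition at or above a cutoff equal to the mean over every tested compound plus 3 SD, cut at about 60% in these data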;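 also: growth measured after 20 h incubation at 37 °C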
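Test system: tolC-deleted E. coli BW25113; medium: LB with kanamycin 50 µg/mL; compound: single-point testing at 10 µM; incubation: 20 h compound exposure of bacteria at 37 °C; signal: OD at 615 nm; evaluation: growth inhibition in percent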
PostGolgi yeast: growth inhibition of a yeast mutant, post-Golgi transport screen; AID 739; post-Golgi transport phenotypic cell assay; inhibition, % at 10 µM; 98,000 tested, 0.9% active;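 also: yeast cells grown in 1536-well plates; yeast grown about 18 h at 30C before absorbance read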
Numbers without * were called inactive; / = no result shown. The list is not random: actives were taken first. Their share in the collection is about 5.4%. Rule as the data show it, unless noted: active = inhibition above about 30%; inactive = the rest.

SMILES	HePTP inhibitor	E coli WT exp	PLAP activator	PostGolgi ctrl	tolC growth inh	PostGolgi yeast
Cc1oc(C(=O)O)cc1CSCc1oc(-c2ccccc2)cc1C(=O)O	4	/	/	/	/	/
CCn1c(C2CC(=O)N(c3cc(C)cc(C)c3)C2)nc2ccccc21 (stereo not given)	4	-5	1.4	4	10	-3
O=C(NCCc1ccc(Cl)cc1)Nc1cccc(Cl)c1	/	-2	0.7	34*	/	5
O=C(NC1CCCC1)c1cc(-c2ccc(Cl)cc2)nc2ccccc12	-6	/	/	/	/	/
CC(C)N(Cc1nc(-c2ccc(Cl)cc2)no1)C(=O)CN(C)S(=O)(=O)c1ccc(Cl)cc1	12	-19	0.9	52*	27	-3
Cc1[nH][nH]c(=O)c1C(c1ccc(-c2ccc(Cl)c(Cl)c2)o1)c1c(C)[nH][nH]c1=O	/	11	2.9*	7	/	0
Cc1ccc2c(COC(=O)c3n[nH]c4ccccc34)cc(=O)oc2c1	3	-1	1.2	20	5	-5
Cc1occc1-c1nnc(SCC(=O)c2ccc(F)cc2)n1Cc1ccco1	2	-6	1.2	14	20	-2
CCOC(=O)c1c(-c2ccccc2)csc1NC(=O)CSc1nnnn1C	9	-14	1.6	38*	49	3
C(=C\c1ccccc1)/CN1CCN(c2ncnc3c2oc2ccccc23)CC1	-2	-6	1.5	31*	100*	21
CCC1CCCCN1c1nc(-c2cccc(OC)c2O)nc2ccccc12 (stereo not given)	6	-8	1.7	41*	16	-3
CCOc1cc(/C=N/NC(=O)c2cccs2)ccc1OCc1ccc([N+](=O)[O-])cc1	-1	/	/	/	/	/
O=C(CN(Cc1ccccc1)C(=O)c1cc2c(s1)CCC2)NCc1cccs1	/	-14	1	35*	/	1
O=C(c1ccco1)N(CC1CCCO1)c1nc(-c2ccccc2)cs1 (stereo not given)	2	-11	1.5	21	44	0
Cc1ccc(C)c(NC(=S)NC(NC(=O)c2ccccc2F)C(Cl)(Cl)Cl)c1 (stereo not given)	-8	/	/	/	/	/
Clc1cccc(CNCc2ccc3c(c2)OCO3)c1	6	/	/	/	/	/
Cc1cc(C)c2nc(N3CCC(C(=O)NCCCN4CCCCC4)CC3)sc2c1	/	8	2*	5	/	-3
COc1ccc(COC(=O)C2=C(C)NC3=C(C(=O)CC(C)(C)C3)C2c2ccc(Cl)c([N+](=O)[O-])c2)cc1 (stereo not given)	-13	/	/	/	/	/
Cc1cc(NC(=O)c2cc(-c3ccc(C(C)C)cc3)nc3ccccc23)no1	22	/	/	/	/	/
CCN(c1ccccc1)S(=O)(=O)c1ccc(OC)cc1	1	/	/	/	/	/
COc1ccc(NC(=O)C(=O)N/N=C/c2cc(OC)ccc2OC)cc1	-13	/	/	/	/	/
Cn1c(N)c(C(=O)c2cc(-c3ccccn3)nc3ccccc23)c(=O)[nH]c1=O	7	2	2*	-12	-12	10
OC(COc1c(F)cc(Br)cc1F)CN1CCN(c2ccc(F)cc2)CC1 (stereo not given)	1	-7	1.2	47*	16	33*
CCc1ccccc1NC(=O)C(=O)NCCCO	7	/	/	/	/	/
CCCCCCCCCOC(=O)C[n+]1csc(CCO)c1C	/	9	0.7	64*	/	14
SMILES	HePTP inhibitor	E coli WT exp	PLAP activator	PostGolgi ctrl	tolC growth inh	PostGolgi yeast
COc1ccc(-c2noc(CN(C)S(=O)(=O)c3ccc(Cl)cc3)n2)cc1OC	-9	-4	0.9	23	-4	-3
CCOC(=O)Cc1c(C)c2ccc(N(CC)CC)cc2oc1=O	4	-2	1.4	1	17	46*
O=C(CSCc1cccc(Cl)c1)N/N=C/c1ccc(OCC(=O)N2CCCCC2)cc1	-12	-12	1.3	42*	/	-2
Cc1ccc(Cl)c(OCCN2CCOCC2)c1	-4	/	/	/	/	/
Cc1cc(=O)oc2c1c(C)nn2-c1cccc(C(F)(F)F)c1	-4	/	/	/	/	/
O=C(Nc1nc2c(s1)CCCC2)Oc1ccccc1	8	-8	1.1	-9	10	-7
CCN1CCN(C(=O)Nc2ccc(Cc3ccc(NC(=O)N4CCN(CC)CC4)cc3)cc2)CC1	-14	-5	2*	0	-2	9
CC(C)CSc1nc(O)c(C(c2ccccc2)c2ccccc2)c(=O)[nH]1	-4	/	/	/	/	/
Cc1cccc2sc(NC(=O)C3c4ccccc4Oc4ccccc43)nc12	/	-14	0.9	58*	/	53*
CC(=O)c1ccc2c(c1)c1cc(C(C)=O)ccc1n2C(C)=O	2	/	/	/	/	/
CCOc1ccc(S(=O)(=O)Nc2ccccc2C(=O)Nc2ccccc2N2CCOCC2)cc1	8	-8	1.4	34*	27	3
Cc1cc(C=C2C(=O)NC(=O)NC2=O)c(-c2ccccc2)n1-c1ccccc1	10	/	/	/	/	/
Cc1ccc(-n2ncc3c(N4CCCC4)ncnc32)c(C)c1	7	3	/	33*	-3	0
Cc1ccc2oc(-c3ccc(NC(=O)c4ccc(C(C)(C)C)cc4)cc3O)nc2c1	1	/	/	/	/	/
O=C(Cc1cccs1)NCCn1ccc2ccccc21	5	7	0.9	36*	1	-6
O=C1c2[nH]nc(-c3ccccc3O)c2C(c2cccc(Cl)c2)N1CC1CCCO1 (stereo not given)	4	6	1.5	3	88*	-6
COc1cccc(N2CCN(c3ncnc4c3cnn4-c3ccc(C)cc3C)CC2)c1	-4	-9	0.9	46*	30	3
COc1ccc2nc(NC(=O)c3cccc(OCc4c(C)noc4C)c3)sc2c1	2	-7	1.3	33*	45	18
CC(=O)Nc1c(O)nc(SCC(=O)Nc2ccc(C(C)=O)cc2)[nH]c1=O	-1	4	1.2	10	-10	4
COc1ccc(C(=O)Nc2nnc(-c3ccccc3)o2)cc1OC	14	-6	2.1*	17	36	0
O=C(CSc1nc2ccccc2o1)Nc1cc(C(F)(F)F)ccc1N1CCOCC1	/	-2	0.9	34*	/	-7
Cc1cccc(OCC(=O)O/N=C(\N)Cc2ccc(Cl)cc2Cl)c1	3	/	/	/	/	/
CCn1c(C(=O)N2CCC(C(=O)NCCCSC3CCCCC3)CC2)cc2sccc21	5	-27	1.7	20	84*	-1
Cc1ccc(SCCNS(=O)(=O)c2ccc3c(c2)OCCO3)cc1	8	-27	/	46*	74*	0
Cc1cc2ncn(CC(O)COC3CCCCC3)c2cc1C (stereo not given)	4	3	1.5	31*	22	13
CCOC(=O)c1ccccc1NC(=O)CSc1nnnn1C1CCCCC1	7	-11	0.9	19	72*	14
Cc1c(C(=O)N2CCc3ccccc3C2)sc2nc(-c3ccccc3)cn12	/	-14	1.3	47*	67*	5
Cc1cccc(Cl)c1OCCCCn1ccnc1	-8	18	1	12	7	2
